From ChEMBL document CHEMBL1148267, “Synthesis and biological activity of a novel squalene epoxidase inhibitor, FR194738” (Bioorg Med Chem Lett, 2004)
Each block holds one compound with its values, some of them ahead of it.

Key:
[1] = organism: Homo sapiens; assay: In vitro inhibitory activity was evaluated against human squalence epoxidase; format: functional
Outline: (§1)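 Source of enzyme: dog or rat liver microsomes, or HepG2 cell homogenate for human, solubilized in 2% Triton X-100. Each was incubated with AMO-1680, FAD, NADPH, EDTA, [³H]squalene and drug for 90 min at 37 °C. The reaction was stopped with ethanolic KOH. Non-saponifiable lipids were separated by silica TLC and 2,3-oxidosqualene radioactivity was counted to give IC50.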

[2] = Partition coefficient (logP); format: physicochemical; conditions: octanol/water
[3] = organism: Canis familiaris; assay: In vitro inhibitory activity was evaluated against dog squalence epoxidase; format: functional, Canis lupus familiaris; outline: as §1
[4] = Bioavailability in rat; format: ADME, organism-based; conditions: in vivo
Outline: (§2)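 Rats dosed orally with a single 10 mg/kg dose, given as a suspension in 0.5% methylcellulose. Plasma was sampled to derive Cmax, Tmax, AUC over 0–8 h and bioavailability.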

[5] = Compound was evaluated for maximum time(Tmax) in suspension of 0.5% methylcellulose at a dose of 10 mg/kg in rat; format: ADME, organism-based; design: dose 10 mg/kg; conditions: in vivo; outline: as §2
[6] = organism: Rattus norvegicus; assay: In vitro inhibitory activity was evaluated against rat squalence epoxidase; format: functional; outline: as §1
[7] = Compound was evaluated for maximum concentration (Cmax) in suspension of 0.5% methylcellulose at a dose of 10 mg/kg in rat; format: ADME, organism-based; design: dose 10 mg/kg; conditions: in vivo; outline: as §2
[8] = Compound was evaluated for area under the curve (0-8 h); format: ADME, organism-based; design: time < 8 hr; conditions: rat, in vivo; outline: as §2
[9] = test system: Canis familiaris; assay: Compound was evaluated for change in the effect of plasma lipoprotein cholesterol level (LDL) at a dose of 3.2 mg/kg/day; format: ADME, organism-based, Canis lupus familiaris; conditions: dog, in vivo
Outline: (§3)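 Male beagle dogs (9–11 kg, n=3) dosed orally twice daily for 28 days, at 3.2, 10 or 32 mg/kg/day. On day 14, serum lipoprotein fractions were separated by ultracentrifugation. LDL and HDL cholesterol were measured enzymatically and expressed as % change. Atherogenic index was taken as the LDL/HDL ratio.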

[10] = test system: Canis familiaris; assay: Compound was evaluated for artherogenic index in plasma lipoprotein cholesterol level (LDL cholesterol / HDL cholesterol) at a dose of 10 mg/kg/day; format: ADME, organism-based, Canis lupus familiaris; conditions: dog, in vivo; outline: as §3
[11] = test system: Canis familiaris; assay: Compound was evaluated for change in the effect of plasma lipoprotein cholesterol level (HDL) at a dose of 10 mg/kg/day; format: ADME, organism-based, Canis lupus familiaris; conditions: dog, in vivo; outline: as §3
[12] = test system: Canis familiaris; assay: Compound was evaluated for change in the effect of plasma lipoprotein cholesterol level (LDL) at a dose of 32 mg/kg/day; format: ADME, organism-based, Canis lupus familiaris; conditions: dog, in vivo; outline: as §3
[13] = test system: Canis familiaris; assay: Compound was evaluated for artherogenic index in plasma lipoprotein cholesterol level (LDL cholesterol / HDL cholesterol) at a dose of 3.2 mg/kg/day; format: ADME, organism-based, Canis lupus familiaris; conditions: dog, in vivo; outline: as §3
[14] = test system: Canis familiaris; assay: Compound was evaluated for artherogenic index in plasma lipoprotein cholesterol level (LDL cholesterol / HDL cholesterol) at a dose of 32 mg/kg/day; format: ADME, organism-based, Canis lupus familiaris; conditions: dog, in vivo; outline: as §3
[15] = test system: Canis familiaris; assay: Compound was evaluated for change in the effect of plasma lipoprotein cholesterol level (LDL) at a dose of 10 mg/kg/day; format: ADME, organism-based, Canis lupus familiaris; conditions: dog, in vivo; outline: as §3
[16] = test system: Canis familiaris; assay: Compound was evaluated for change in the effect of plasma lipoprotein cholesterol level (HDL) at a dose of 32 mg/kg/day; format: ADME, organism-based, Canis lupus familiaris; conditions: dog, in vivo; outline: as §3
[17] = test system: Canis familiaris; assay: Compound was evaluated for change in the effect of plasma lipoprotein cholesterol level (HDL) at a dose of 3.2 mg/kg/day; format: ADME, organism-based, Canis lupus familiaris; conditions: dog, in vivo; outline: as §3
[18] = test system: HepG2; assay: In vitro inhibitory activity was evaluated on cholesterol biosynthesis in HepG2 cells; format: functional, cell-based; conditions: Homo sapiens
Outline: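 HepG2 cells were kept overnight in 10% human lipoprotein-deficient serum, then preincubated 1 h with drug. [¹⁴C]acetate was added for 2 h. Cells were lysed and saponified with ethanolic KOH. Digitonin was added to the non-saponifiable lipids, and radioactivity of the digitonin-coprecipitable sterols was counted to give IC50.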

IC50 ([1]; Homo sapiens): 160 nM | logP ([2]; read-out: logP): 8.45
Structure (SMILES): C=CCC(CC=C)(COc1cccc(CN(CC)C/C=C/C#CC(C)(C)C)c1)OCc1ccsc1

IC50 ([1]; Homo sapiens): 23 nM | logP ([2]; read-out: logP): 7.48 | IC50 ([3]; Canis lupus familiaris): 370 nM
Structure (SMILES): CCN(C/C=C/C#CC(C)(C)C)Cc1cccc(OCC(C)(C)OC(=O)c2ccsc2)c1

IC50 ([1]; Homo sapiens): 7.2 nM | logP ([2]; read-out: logP): 8.19 | bioavailability [4]: 16.5% | Tmax [5]: 1.67 h | IC50 [6]: 36 nM | Cmax [7]: 329 ng/mL | AUC(0-t) at 8 h [8]: 1390 ng·h/mL | IC50 ([3]; Canis lupus familiaris): 43 nM
Structure (SMILES): CCN(C/C=C/C#CC(C)(C)C)Cc1cccc(OCc2cc(-c3ccsc3)cs2)c1

IC50 ([1]; Homo sapiens): 31 nM | logP ([2]; read-out: logP): 7.83 | IC50 ([3]; Canis lupus familiaris): 51 nM
Structure (SMILES): CCCN(C/C=C/C#CC(C)(C)C)Cc1cccc(OCC(C)(C)OCc2ccsc2)c1

The remaining lines, values behind:

Structure (SMILES): CCN(C/C=C/C#CC(C)(C)C)Cc1cccc(OCCOCc2ccsc2)c1
IC50 ([1]; Homo sapiens): 25 nM | logP ([2]; read-out: logP): 6.6 | IC50 ([3]; Canis lupus familiaris): 230 nM

Structure (SMILES): CCN(C/C=C/C#CC(C)(C)C)Cc1cccc(OCC(CC)(CC)OCc2ccsc2)c1
IC50 ([1]; Homo sapiens): 120 nM | logP ([2]; read-out: logP): 8.36

Structure (SMILES): CN(C/C=C/C#CC(C)(C)C)Cc1cccc(OCC(C)(C)OCc2ccsc2)c1
IC50 ([1]; Homo sapiens): 11 nM | logP ([2]; read-out: logP): 6.78 | IC50 ([3]; Canis lupus familiaris): 77 nM

Structure (SMILES): CCN(C/C=C/C#CC(C)(C)C)Cc1cccc(OCC(C)(C)OCc2ccsc2)c1
IC50 ([1]; Homo sapiens): 5.4 nM | logP ([2]; read-out: logP): 7.3 | IC50 [3]: 34 nM

Structure (SMILES): CCN(C/C=C/C#CC(C)(C)C)Cc1cccc(OCC(C)(C)OCc2ccsc2)c1.Cl
IC50 [1]: 9.8 nM | logP [2]: 7.3 | bioavailability [4]: 32.9% | LDL [9]: -2% | Activity [10]: -38% | Tmax [5]: 1.17 h | HDL [11]: -14% | LDL [12]: -61% | IC50 [6]: 25 nM | Cmax [7]: 486 ng/mL | Activity [13]: -2% | Activity [14]: -47% | AUC(0-t) at 8 h [8]: 1870 ng·h/mL | LDL [15]: -47% | HDL [16]: -27% | HDL [17]: 0% | IC50 [3]: 14 nM

Structure (SMILES): CC(C)n1c(/C=C/[C@H](O)C[C@H](O)CC(=O)O)c(-c2ccc(F)cc2)c2ccccc21 [FLUVASTATIN]
IC50 [18]: 28 nM

Structure (SMILES): CCC(C)(C)C(=O)O[C@H]1C[C@@H](C)C=C2C=C[C@H](C)[C@H](CC[C@@H]3C[C@@H](O)CC(=O)O3)[C@H]21 [SIMVASTATIN]
IC50 [18]: 40 nM
